# ChEMBL document CHEMBL1177882, “Novel bisstyryl derivatives of bakuchiol: targeting oral cavity pathogens” (2010)
# Calls of active or inactive are those of the source. No cut-off for these calls is given here.
# What was measured:
# Streptococcus mutans [1] = assay: Ratio of compound MIC to bakuchiol MIC for Streptococcus mutans ATCC 25175; format: functional
# Streptococcus mutans [2] = assay: Antibacterial activity against Streptococcus mutans ATCC 25175 after 48 hrs by broth microdilution method; format: functional; settings: ATCC 25175, 48 h
# Actinomyces viscosus [3] = assay: Ratio of compound MIC to bakuchiol MIC for Actinomyces viscosus ATCC 15987; format: functional
# Streptococcus mutans [4] = assay: Antibacterial activity against Streptococcus mutans ATCC 25175 assessed as decrease in cell viability at 2 time MIC after 60 mins by serial dilution method relative to control; format: functional
# Summary of the method: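 S. mutans suspension from an 18 h culture (~1 × 10^9 cfu/ml) diluted 1:20 into phosphate buffer containing compound at 2 × MIC. Incubated 60 min at 37 °C, then serially diluted in saline and plated on BHI agar. Colonies counted after 48 h at 37 °C in 5% CO2; viability given as CFU/ml relative to untreated cells.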
# Prevotella intermedia [5] = assay: Ratio of compound MIC to bakuchiol MIC for Prevotella intermedia ATCC 25611; format: functional
# Streptococcus sanguinis [6] = assay: Antibacterial activity against Streptococcus sanguinis ATCC 10556 after 48 hrs by broth microdilution method; format: functional; settings: ATCC 10556, 48 h
# Streptococcus sanguinis [7] = assay: Antibacterial activity against Streptococcus sanguinis ATCC 10556 after 24 hrs by broth microdilution method; settings: ATCC 10556, 24 h
# Prevotella intermedia [8] = assay: Antibacterial activity against Prevotella intermedia ATCC 25611 after 48 hrs by broth microdilution method; format: functional; settings: ATCC 25611, 48 h
# Summary of the method: (§1)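 Broth microdilution MIC for obligate anaerobes, run in their growth media (Wilkins–Chalgren for F. nucleatum and P. intermedia; supplemented Todd Hewitt broth for P. gingivalis). Inoculum suspended in Brucella broth, final 5 × 10^6 cfu/ml. Twofold dilutions, final 0.12–128 µg/ml. Incubated anaerobically (90% N2/5% H2/5% CO2) at 37 °C for 48 h; MIC is the lowest concentration without turbidity.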
# Actinomyces viscosus [9] = assay: Antibacterial activity against Actinomyces viscosus ATCC 15987 after 24 hrs by broth microdilution method; settings: ATCC 15987, 24 h
# Streptococcus sanguinis [10] = assay: Ratio of compound MIC to bakuchiol MIC for Streptococcus sanguinis ATCC 10556; format: functional
# Streptococcus mutans [11] = assay: Antibacterial activity against Streptococcus mutans ATCC 25175 assessed as increase of cell membrane permeability at 2 time MIC after 60 mins propidium iodide staining by flow cytometry; format: functional, organism-based
# Summary of the method: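 Overnight BHI culture of S. mutans washed into 50 mmol/l sodium phosphate pH 7.1 (~1 × 10^9 cfu/ml), diluted 1:20 into buffer with compound at 2 × MIC. Incubated 60 min at room temperature; aliquots diluted in buffer and stained with propidium iodide at 10 µg/ml final on ice. The percentage of PI-stained cells was measured by flow cytometry.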
# Fusobacterium nucleatum [12] = assay: Antibacterial activity against Fusobacterium nucleatum ATCC 10953 after 48 hrs by broth microdilution method; format: functional; settings: ATCC 10953, 48 h; summary of the method: as §1
# Porphyromonas gingivalis [13] = assay: Antibacterial activity against Porphyromonas gingivalis ATCC 33277 after 48 hrs by broth microdilution method; format: functional; settings: ATCC 33277, 48 h; summary of the method: as §1
# Actinomyces viscosus [14] = assay: Antibacterial activity against Actinomyces viscosus ATCC 15987 after 48 hrs by broth microdilution method; format: functional; settings: ATCC 15987, 48 h
# Fusobacterium nucleatum [15] = assay: Ratio of compound MIC to bakuchiol MIC for sFusobacterium nucleatum ATCC 10953; format: functional
# Porphyromonas gingivalis [16] = assay: Ratio of compound MIC to bakuchiol MIC for Porphyromonas gingivalis ATCC 33277; format: functional
# Streptococcus mutans [17] = assay: Antibacterial activity against Streptococcus mutans ATCC 25175 assessed as inhibition of biofilm formation after 18 hrs; format: functional
# Summary of the method: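 Single-species S. mutans biofilm grown in flat-bottom polystyrene wells, BHI with 2% sucrose, 6 × 10^7 cfu/ml final, compound twofold 0.12–128 µg/ml, 18 h at 37 °C in 5% CO2. Wells rinsed with PBS pH 7.2, methanol-fixed, stained with 0.1% crystal violet, eluted in 95% ethanol, A595 read. % inhibition relative to untreated control; MBIC50 is the lowest concentration giving ≥50% inhibition.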
# Streptococcus mutans [18] = assay: Antibacterial activity against Streptococcus mutans ATCC 25175 after 24 hrs by broth microdilution method; settings: ATCC 25175, 24 h
# Streptococcus mutans [19] = assay: Antibacterial activity against Streptococcus mutans ATCC 25175 assessed as 280 nm absorbing material release at 2 time MIC after 60 mins by spectrophotometric analysis; format: functional, organism-based
# Summary of the method: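 S. mutans prepared in 50 mmol/l phosphate pH 7.1 (~1 × 10^9 cfu/ml) was exposed to compound at 2 × MIC for 60 min at 37 °C. Supernatant taken after centrifugation (10,000 g, 10 min) and read at A280. Release is expressed as % of a total-release control made by lysozyme treatment (100 µg/ml, 60 min, 37 °C) plus sonication.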
MIC (Streptococcus sanguinis [7]),MIC (Prevotella intermedia [8]),MIC (Actinomyces viscosus [9]),MIC (Fusobacterium nucleatum [12]),MIC (Porphyromonas gingivalis [13]),MIC (Streptococcus mutans [18]),Structure (SMILES),MBC (Streptococcus mutans [2]),MBC (Streptococcus sanguinis [6]),MBC (Prevotella intermedia [8]),MBC (Fusobacterium nucleatum [12]),MBC (Porphyromonas gingivalis [13]),MBC (Actinomyces viscosus [14]),MBIC50 (Streptococcus mutans [17]),further results
0.5 µg/mL,0.5 µg/mL,0.5 µg/mL,16 µg/mL,0.25 µg/mL,0.5 µg/mL,COc1ccc(/C=C/[C@](C)(/C=C/c2ccc(O)cc2)CCC=C(C)C)cc1,1 µg/mL,1 µg/mL,1 µg/mL,32 µg/mL,0.5 µg/mL,1 µg/mL,1 µg/mL,Ratio (Streptococcus mutans [1]): 2; Ratio (Actinomyces viscosus [3]): 2; Activity (Streptococcus mutans [4]): >80%; Ratio (Prevotella intermedia [5]): 2; Ratio (Streptococcus sanguinis [10]): 2; Activity (Streptococcus mutans [11]): Active; Ratio (Fusobacterium nucleatum [15]): 2; Ratio (Porphyromonas gingivalis [16]): 2; Activity (Streptococcus mutans [19]): Active
128 µg/mL,64 µg/mL,64 µg/mL,> 128 µg/mL,32 µg/mL,128 µg/mL,C=C[C@@](C)(/C=C/c1ccc(O)cc1)CCC1OC1(C)C (stereo partly drawn),> 128 µg/mL,> 128 µg/mL,128 µg/mL,> 128 µg/mL,64 µg/mL,128 µg/mL,–,–
2 µg/mL,2 µg/mL,2 µg/mL,16 µg/mL,1 µg/mL,4 µg/mL,COc1ccccc1/C=C/[C@@](C)(/C=C/c1ccc(O)cc1)CCC=C(C)C,8 µg/mL,4 µg/mL,4 µg/mL,32 µg/mL,2 µg/mL,4 µg/mL,8 µg/mL,–
16 µg/mL,16 µg/mL,32 µg/mL,64 µg/mL,4 µg/mL,32 µg/mL,CCCOc1ccc(/C=C/[C@@](C)(/C=C/c2ccc(O)cc2)CCC=C(C)C)cc1Cl,8 µg/mL,32 µg/mL,32 µg/mL,128 µg/mL,4 µg/mL,64 µg/mL,–,–
2 µg/mL,2 µg/mL,2 µg/mL,8 µg/mL,0.5 µg/mL,1 µg/mL,COc1ccc(/C=C/[C@@](C)(/C=C/c2ccc(O)cc2)CCC=C(C)C)cc1,2 µg/mL,2 µg/mL,4 µg/mL,8 µg/mL,1 µg/mL,2 µg/mL,2 µg/mL,Ratio (Streptococcus mutans [1]): 2; Ratio (Actinomyces viscosus [3]): 2; Activity (Streptococcus mutans [4]): >80%; Ratio (Prevotella intermedia [5]): 2; Ratio (Streptococcus sanguinis [10]): 2; Activity (Streptococcus mutans [11]): Active; Ratio (Fusobacterium nucleatum [15]): 0.25; Ratio (Porphyromonas gingivalis [16]): 2; Activity (Streptococcus mutans [19]): Active
128 µg/mL,64 µg/mL,128 µg/mL,> 128 µg/mL,32 µg/mL,64 µg/mL,C=C[C@@](C)(/C=C/c1ccc(O)c([N+](=O)[O-])c1)CCC=C(C)C,128 µg/mL,> 128 µg/mL,128 µg/mL,> 128 µg/mL,32 µg/mL,> 128 µg/mL,–,–
16 µg/mL,16 µg/mL,16 µg/mL,32 µg/mL,2 µg/mL,16 µg/mL,C=C[C@@](C)(/C=C/c1ccc(O)c(N)c1)CCC=C(C)C,32 µg/mL,32 µg/mL,32 µg/mL,64 µg/mL,4 µg/mL,32 µg/mL,–,–
16 µg/mL,64 µg/mL,32 µg/mL,> 128 µg/mL,8 µg/mL,128 µg/mL,C=C[C@@](C)(/C=C/c1ccc(OC(C)=O)cc1)CCC=C(C)C [ACETYLBAKUCHIOL],> 128 µg/mL,16 µg/mL,64 µg/mL,> 128 µg/mL,8 µg/mL,64 µg/mL,–,–
0.25 µg/mL,0.25 µg/mL,0.5 µg/mL,> 128 µg/mL,0.25 µg/mL,0.5 µg/mL,CC(C)=CCCC(C)(/C=C/c1ccc(O)cc1)/C=C/c1ccc(O)cc1,1 µg/mL,1 µg/mL,1 µg/mL,> 128 µg/mL,1 µg/mL,1 µg/mL,1 µg/mL,Activity (Streptococcus mutans [4]): >80%; Activity (Streptococcus mutans [11]): Active; Activity (Streptococcus mutans [19]): Active
16 µg/mL,16 µg/mL,16 µg/mL,> 128 µg/mL,2 µg/mL,16 µg/mL,COc1ccc(/C=C/[C@@](C)(/C=C/c2ccc(O)cc2)CCC=C(C)C)cc1C=O,16 µg/mL,32 µg/mL,32 µg/mL,> 128 µg/mL,2 µg/mL,32 µg/mL,–,–
4 µg/mL,2 µg/mL,4 µg/mL,> 128 µg/mL,2 µg/mL,4 µg/mL,COc1ccc(/C=C/[C@@](C)(/C=C/c2ccc(O)cc2)CCC=C(C)C)cc1CO,4 µg/mL,8 µg/mL,4 µg/mL,> 128 µg/mL,4 µg/mL,8 µg/mL,8 µg/mL,–
2 µg/mL,2 µg/mL,2 µg/mL,> 128 µg/mL,1 µg/mL,2 µg/mL,CC(C)=CCC[C@@](C)(/C=C/c1ccc(N)cc1)/C=C/c1ccc(O)cc1,4 µg/mL,4 µg/mL,4 µg/mL,> 128 µg/mL,2 µg/mL,2 µg/mL,–,–
1 µg/mL,1 µg/mL,1 µg/mL,32 µg/mL,1 µg/mL,1 µg/mL,C=C[C@@](C)(/C=C/c1ccc(O)cc1)CCC=C(C)C [BAKUCHIOL],2 µg/mL,2 µg/mL,2 µg/mL,64 µg/mL,1 µg/mL,2 µg/mL,4 µg/mL,Activity (Streptococcus mutans [4]): >80%; Activity (Streptococcus mutans [11]): Active; Activity (Streptococcus mutans [19]): Active
> 128 µg/mL,> 128 µg/mL,> 128 µg/mL,> 128 µg/mL,32 µg/mL,> 128 µg/mL,C=C[C@@](C)(/C=C/c1ccc(OC)cc1)CCC=C(C)C,> 128 µg/mL,> 128 µg/mL,> 128 µg/mL,> 128 µg/mL,32 µg/mL,> 128 µg/mL,–,Activity (Streptococcus mutans [4]): inactive; Activity (Streptococcus mutans [11]): Active; Activity (Streptococcus mutans [19]): Active
1 µg/mL,2 µg/mL,2 µg/mL,> 128 µg/mL,1 µg/mL,2 µg/mL,CC[C@](C)(CCCC(C)C)CCc1ccc(O)cc1,4 µg/mL,2 µg/mL,4 µg/mL,> 128 µg/mL,2 µg/mL,4 µg/mL,4 µg/mL,–
32 µg/mL,32 µg/mL,32 µg/mL,32 µg/mL,16 µg/mL,64 µg/mL,C=C[C@@](C)(/C=C/c1ccc(O)cc1)CC/C=C(/C)C=O,128 µg/mL,64 µg/mL,64 µg/mL,64 µg/mL,16 µg/mL,64 µg/mL,–,–

Structure (SMILES),MIC (Streptococcus sanguinis [7]),MIC (Prevotella intermedia [8]),MIC (Actinomyces viscosus [9]),MIC (Fusobacterium nucleatum [12]),MIC (Porphyromonas gingivalis [13]),MIC (Streptococcus mutans [18]),MBC (Streptococcus mutans [2]),MBC (Streptococcus sanguinis [6]),MBC (Prevotella intermedia [8]),MBC (Fusobacterium nucleatum [12]),MBC (Porphyromonas gingivalis [13]),MBC (Actinomyces viscosus [14]),MBIC50 (Streptococcus mutans [17]),further results
Oc1cc(Cl)ccc1Oc1ccc(Cl)cc1Cl [TRICLOSAN],4 µg/mL,1 µg/mL,4 µg/mL,2 µg/mL,2 µg/mL,4 µg/mL,8 µg/mL,4 µg/mL,1 µg/mL,2 µg/mL,2 µg/mL,8 µg/mL,–,–
